Compound activity as filed in PubChem BioAssay.
Hits are enriched below; roughly 6% of the tested compounds scored in any of these assays.
Ecoli tolC = E. coli tolC mutant growth inhibition | E. coli BW25113 tolC mutant growth, OD615 | growth inhibition, % at 10 µM (by protocol) | 2.2% of 65,000 active | AID 573;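 active means growth inhibition at or above a cutoff equal to the mean over every tested compound plus 3 SD, cut at about 60% in these data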;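 further: growth measured after 20 h incubation at 37 °C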
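Test system – E. coli BW25113 ΔtolC::kan, tolC deletion mutant strain · Detection – OD at 615 nm · Buffer or medium – LB with kanamycin 50 µg/mL · Times – 20 h compound exposure of bacteria at 37 °C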
EphB4 ephrin blk = antagonists of human EphB4-ephrin-B2 interaction | P54760 | EphB4 LBD / TNYL-RAW-Alexa532 peptide, fluorescence polarization | inhibition, % at 7 µM | 0.15% of 97,000 active | AID 720;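 active means inhibition above the screen-wide mean inhibition plus 3 SD, cut at about 15% in these data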;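 further: 0% = DMSO wells and 100% = excess unlabeled TNYL-RAW peptide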
PostGolgi ctrl = yeast control strain growth, post-Golgi counter-screen. efflux-deficient yeast background strain, growth absorbance A615, 16 h. inhibition, % at 10 µM. 5% of 98,000 active
Ecoli WT expand = blocks growth of wild type E. coli BW25113; growth inhibition, % at 100 µM; 0.15% of 98,000 active; AID 710; OD600 absorbance;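 active means growth inhibition above about 50% at one test dose, limit read from the data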;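 further: growth measured after 20 h incubation at 37 °C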
PostGolgi yeast = growth inhibition of a yeast mutant, post-Golgi transport screen | inhibition, % at 10 µM | 0.9% of 98,000 active | AID 739 | post-Golgi transport phenotypic cell assay;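 further: yeast cells grown in 1536-well plates; yeast grown about 18 h at 30C before absorbance read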
An asterisk follows results filed as active; x = not tested or not shown. Unless noted, no stated cut-off is given here; in the data, active means inhibition above about 30%; inactive means the rest.

SMILES	Ecoli tolC	EphB4 ephrin blk	PostGolgi ctrl	Ecoli WT expand	PostGolgi yeast
COc1ccc(NC(=O)CSc2nc3c(c(=O)n2-c2ccc(F)cc2)SCC3)cc1	5	-6	9	-13	-8
COc1ccccc1-c1cc(C(=O)N/N=C/c2sccc2C)c2ccccc2n1	x	1	48*	-18	0
O=C(Nc1ccc2oc(=O)ccc2c1)c1cccnc1Cl	x	3	2	2	32*
CC1CCN(S(=O)(=O)c2ccc(NC(=O)CCN3C(=O)c4ccccc4C3=O)cc2)CC1	x	7	6	0	83*
Cc1ccccc1OCCCN1C(=O)C(=O)c2cccc(C)c21	100*	2	-3	4	-3
O=C(Cc1cccs1)Nc1ccc(-c2nnc(-c3ccccc3)o2)cc1	x	-9	x	x	x
O=C1NC(=S)SC1=C1CCCC1	x	5	56*	8	23
O=c1oc2c3c4c(cc2c2c1CCC2)OCCN4CCC3	21	-6	24	1	2
Cc1nn(-c2ccccc2)c(C)c1/C=N\NS(=O)(=O)c1ccc(Cl)cc1	x	-1	3	8	-5
Cc1nc(SCC(=O)N2CCCc3ccccc32)c2oc3ccccc3c2n1	29	-3	41*	-2	-2
CCOc1ccc2oc(=O)cc(C)c2c1	x	-2	36*	6	4
O=C(C#Cc1ccccc1)c1cccc([N+](=O)[O-])c1	x	0	48*	-1	3
CCCCn1c(NC(C)CC)nc2c1c(=O)[nH]c(=O)n2C (centres undefined)	8	-3	-2	9	-3
CC1CC(C)CN(S(=O)(=O)c2ccc(NC(=O)C3COc4ccccc4O3)cc2)C1 (centres undefined)	40	x	38*	-11	3
O=C(N/N=C/c1ccncc1)c1cc([N+](=O)[O-])cc([N+](=O)[O-])c1O	x	19*	-9	-6	-9
COc1ccc(/C(C)=C(\C#N)C(=O)OC(C)C)cc1OC	x	4	x	x	x
O=C(c1ccc(Cl)cc1Cl)N1CCC(c2nc3c(nnn3Cc3ccco3)c(=O)[nH]2)CC1	18	-7	-10	-2	30*
Cc1ccc(C(=O)c2c(C)oc3c2C(=O)C(=O)c2ccccc2-3)cc1	x	-4	-5	-4	29
CC1CCN(C2CCN(S(=O)(=O)c3ccc(F)cc3)CC2)CC1	x	-5	31*	0	5
COc1ccc(-n2c(O)cnc2Nc2nc(C)cc(C)n2)cc1OC	x	-1	32*	1	-12
CCOC1(OCC)N=C(N)C2(C#N)C(c3ccc(NC(C)=O)cc3)C12C#N (centres undefined)	-11	-4	17	-8	6
Cc1nn(C(C)C(=O)NCc2ccccc2Cl)c(=O)c2c1sc1ccccc12 (centres undefined)	x	3	55*	-5	-13
CC(C)COC(=O)c1cccc2c1-c1ccccc1/C2=N\O	x	-1	x	x	x
COc1cc2cc(C(c3nnnn3C3CCCCC3)N(C)C3CCCCC3)c(=O)[nH]c2cc1OC (centres undefined)	75*	x	17	-8	-5
COc1ccc(OC)c(/C=N/NC(=O)CC2C(=O)NN=C2C)c1 (centres undefined)	x	7	3	8	-2
SMILES	Ecoli tolC	EphB4 ephrin blk	PostGolgi ctrl	Ecoli WT expand	PostGolgi yeast
Cc1cc(Nc2ccccc2)nc(-c2ccccc2O)n1	100*	-2	37*	4	17
CC(C)c1nnc(NC(=O)c2c(O)c3cccc4c3n(c2=O)CCC4)s1	100*	1	59*	-2	80*
CCOc1ccc(CNC(=O)CCCOc2cc(=O)n(C)c3ccccc23)cc1	x	0	8	-5	-1
CC(C)(C)C(=O)C(Oc1cccc2nonc12)n1cncn1 (centres undefined)	-7	-6	17	-2	46*
N#CC(c1nc2ccccc2nc1N1CCCCC1)S(=O)(=O)c1ccc(Cl)cc1 (centres undefined)	89*	x	x	x	x
CO/N=C(\Cn1ncc(N2CCCC2)c(Br)c1=O)c1ccc(Cl)cc1	x	2	19	-14	-15
CCOC(=O)C(NC(C)=O)(Nc1ccc(S(=O)(=O)Nc2cc(C)on2)cc1)C(F)(F)F (centres undefined)	x	2	x	x	x
COc1ccc(NC(=O)c2ccc(Cl)c(S(=O)(=O)N3CCc4ccccc4C3)c2)cn1	62*	x	45*	-10	-2
CCOC(=O)N1CCN(C(=O)CN(Cc2ccccc2)S(=O)(=O)c2ccc(OC)c(C)c2)CC1	24	0	30*	0	-5
COc1ccc(-c2nc3ccc(N4CCCC4)cc3c(=O)[nH]2)cc1OC	x	-3	13	-6	6
Cc1nn2c(N3CCN(c4ccccn4)CC3)cc(C(C)C)nc2c1-c1ccccc1	-28	-3	99*	-11	41*
COc1ccc(OC)c(NC(=O)c2nnn(Cc3ccc(Br)cc3F)c2N)c1	34	3	31*	1	-13
